Experimental data gathered from unrelated publications.
Compare with care: the assays were run in different laboratories.
Target: Ephrin type-B receptor 1 (EPHB1, Homo sapiens, UniProt P54762)
Sequence (P54762 18-984, as in one of the studies): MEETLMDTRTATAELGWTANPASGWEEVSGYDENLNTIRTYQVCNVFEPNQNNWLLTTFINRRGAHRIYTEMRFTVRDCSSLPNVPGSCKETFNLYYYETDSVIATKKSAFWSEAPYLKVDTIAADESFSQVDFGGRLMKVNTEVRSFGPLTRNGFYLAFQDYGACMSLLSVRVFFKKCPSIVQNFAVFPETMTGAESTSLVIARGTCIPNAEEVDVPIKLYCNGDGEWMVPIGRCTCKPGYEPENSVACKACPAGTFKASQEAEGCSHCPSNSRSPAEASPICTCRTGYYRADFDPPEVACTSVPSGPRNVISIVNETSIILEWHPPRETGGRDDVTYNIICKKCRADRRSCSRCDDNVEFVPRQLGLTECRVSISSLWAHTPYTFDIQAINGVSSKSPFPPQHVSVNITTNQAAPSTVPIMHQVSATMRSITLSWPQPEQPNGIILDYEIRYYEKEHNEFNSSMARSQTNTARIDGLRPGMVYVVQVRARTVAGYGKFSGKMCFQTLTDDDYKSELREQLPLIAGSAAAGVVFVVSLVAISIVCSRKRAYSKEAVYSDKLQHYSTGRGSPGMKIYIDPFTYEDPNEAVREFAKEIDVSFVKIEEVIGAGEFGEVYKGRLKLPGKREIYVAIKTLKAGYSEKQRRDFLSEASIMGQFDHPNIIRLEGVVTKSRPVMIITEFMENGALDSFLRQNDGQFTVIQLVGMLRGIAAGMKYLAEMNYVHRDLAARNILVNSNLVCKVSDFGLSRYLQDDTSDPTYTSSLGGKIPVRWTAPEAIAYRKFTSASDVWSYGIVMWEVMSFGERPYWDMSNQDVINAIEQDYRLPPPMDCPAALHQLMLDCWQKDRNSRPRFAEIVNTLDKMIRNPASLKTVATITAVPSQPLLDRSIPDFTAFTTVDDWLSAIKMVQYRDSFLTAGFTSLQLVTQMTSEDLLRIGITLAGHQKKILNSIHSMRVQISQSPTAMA

| SMILES | effect on | technique | tested at | remaining binding |
| --- | --- | --- | --- | --- |
| Cc1cc(NC(=O)c2cccc(S(F)(F)(F)(F)F)c2)cc(-n2ccn3nc(-c4cccnc4)cc23)c1 | cell-free assay | competition with immobilised ligand | 1 µM | 100% |
| FC(F)(F)Oc1cccc(-c2cnc3ccc(-c4ccncc4)nn23)c1 | cell-free assay | competition with immobilised ligand | 5 µM | 82% |
| CNCc1ccccc1-c1csc([C@H](C)Nc2nc(C)nc3cc(OC)c(OC)cc23)c1 | cell-free assay | competition with immobilised ligand | 1 µM | 100% |
| N[C@H]1CCN(c2nccc(-c3cnn4ncccc34)n2)C1 | binding |  | 1 µM | 100% |
| Cc1cnc(Nc2ccc(C(=O)N3CCC(N4CCCC4)CC3)cc2)nc1-c1cc2ccccc2s1 | binding | competition with immobilised ligand | 1 µM | 4.4% |
| CNC(=O)[C@@H]1CC[C@@H](n2c(-c3ccc4cnccc4c3)nc3ccc(C(=O)NCc4cccc(C(N)=O)c4)cc32)C1 | binding | competition with immobilised ligand | 1 µM | 100% |
| CO[C@@H](C)c1c(Nc2ccc([C@H](N(C)C(=O)C3CCS(=O)(=O)CC3)C(F)(F)F)cc2)cnc2cc(Cl)nn12 | cell-free assay | competition with immobilised ligand | 1 µM | 86% |
| c1cncc(-c2cccc(Nc3nccc(NC4CCCCC4)n3)c2)c1 | binding | competition with immobilised ligand | 10 µM | 81% |
| O=C(O)c1cc(-c2ccc(C3CCNCC3)cc2)c2ccc(-c3ccc(C(F)(F)F)cc3)cc2c1 | cell-free assay | competition with immobilised ligand | 1 µM | 100% |
| O=C(c1ccc(Nc2nccc(-c3cc4ccccc4s3)n2)cc1)N1CCC(N2CCCC2)CC1 | binding | competition with immobilised ligand | 1 µM | 47% |
| Cc1cnn2ncc(-c3ccnc(N(C)C)n3)c2c1 | binding |  | 1 µM | 100% |
| CCN1CCN(Cc2ccc(C(=O)Nc3ccc(C)c(Oc4ccc5c(c4)CC(=O)N5)c3)cc2C(F)(F)F)CC1 | binding | competition with immobilised ligand | 1 µM | 100% |
| CC1CCCN1c1nccc(-c2cnn3ncccc23)n1 (centres unmarked) | binding |  | 1 µM | 100% |
| O=C(N[C@H]1CCCCC/C=C\C2C[C@@]2(C(=O)O)NC(=O)[C@@H]2C[C@@H](Oc3ccncc3)CN2C1=O)OC1CCCC1 (some centres unmarked) | cell-free assay | competition with immobilised ligand | 1 µM | 100% |
| C[C@@H](c1ccc(-n2cnc3c(N)ncnc32)cc1)N1CCc2nn(C)c(Cc3ccccc3)c2C1=O | binding | competition with immobilised ligand | 0.1 µM | 70% |
| Nc1cnc(N2CCc3cc(S(=O)(=O)Nc4c(F)cc(Cl)cc4F)cc(N4CCCC4=O)c32)nc1 | cell-free assay | competition with immobilised ligand | 1 µM | 92% |
| C[C@H]1CCN(c2nccc(-c3cnn4ncccc34)n2)C1 | binding |  | 1 µM | 100% |
| O=C(NCCCN1CCOCC1)c1ccc(Nc2nccc(-c3cc4ccccc4s3)n2)cc1 | binding | competition with immobilised ligand | 1 µM | 77% |
| CN(c1nccc(-c2cnn3ncccc23)n1)C1CC1 | binding |  | 1 µM | 100% |
| O=C(NCC1CCOCC1)c1n[nH]cc1NC(=O)c1c(F)cccc1F | binding | competition with immobilised ligand | 1 µM | 100% |
